From PubChem BioAssay
The source made the active and inactive calls. Unless noted, no stated cut-off is given here; in the data, active means inhibition above about 30%; inactive means the rest.

Tests used:
[1] = HUVEC growth inhibition – cell-based, human, primary screen (AID 575;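 active means viability at or below 30% in both replicate assays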;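 further: 100% = median of untreated cell wells with 0.1% DMSO on each plate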); conditions: HUVEC proliferation, CellTiter-Glo luminescence, 72 h; at 10 µM; stronger effect = lower value
Method in brief: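 Assay system: Primary human umbilical vein endothelial cells | Quantity: 1250 cells per well | Medium: Supplemented EBM, 2% fetal bovine serum | Detection: CellTiter-Glo luminescence measuring cellular ATP | Read-out: % viability vs DMSO wells | Plate: Collagen-coated 384-well format | Times: 72 h exposure, 37 °C, 5% CO2, 30 min RT equilibration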

[2] = H69AR cell proliferation blockers – human, duplicate replicates, primary screen (AID 580;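 active means viability at or under a set limit in both replicates, limit being median viability minus 3 SD, cut at about 48% in these data, passing the limit was not always enough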;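 further: 100% = mean luminescence of untreated wells and 0% = no signal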); conditions: H69AR lung tumor cells viability, ATP luminescence, 72 h; at 10 µM; stronger effect = lower value
[3] = MRP1 drug-resistance reversers in H69AR cells – cell-based, doxorubicin co-treatment, pilot screen (AID 601;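 active means viability loss from added drug above about 55%, and viability with drug at most 40%, in both replicates, limit read from the data, passing the limit was not always enough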); conditions: CellTiter-Glo, 72 h, at 10 µM; for differential viability (reversal): stronger effect = higher value
[4] = yeast transport mutant growth inhibition pilot in 384-well plates, post-Golgi transport modulator project (AID 636; in the data active means inhibition above about 31%); conditions: absorbance 615 nm, about 18 h, stronger effect = higher value
[5] = growth suppression of yeast trafficking mutant, preliminary HTS, modulators of trafficking downstream of Golgi apparatus project, 1536-format plate, OD 615 nm (AID 637); conditions: yeast transport mutant growth, absorbance 615 nm, 18 h; stronger effect = higher value
[6] = H69AR cells + 2 uM doxorubicin, measured here: viability with 2 uM doxorubicin, stronger effect = lower value
[7] = H69AR cells, compound alone cytotoxicity

SMILES	viability [1]	viability [2]	differential viability (reversal) ([3]; H69AR cells + 2 uM doxorubicin)	viability [3, 6]	viability [3, 7]	inhibition [4]	inhibition [5]
O=C(Cn1c(=O)[nH]c2ccsc2c1=O)N1CCN(c2ccc(F)cc2)CC1	91% (inactive)	87.2% (inactive)	1.24% (inactive)	86%	87.2%	-1.84% (inactive)	4.6% (inactive)
CN(C)CCNC(=O)c1ccc(COCC(F)(F)F)cc1	104% (inactive)	84.6% (inactive)	1.1% (inactive)	83.5%	84.6%	-7.07% (inactive)	-3.65% (inactive)
CCOCCCNC(=O)C1CCN(S(=O)(=O)c2c(C)noc2/C=C\c2ccc(OC)cc2)CC1	99.5% (inactive)	101% (inactive)	-0.205% (inactive)	101%	101%	4.13% (inactive)	-3.65% (inactive)
Cc1ccc(-c2nc(-c3cccnc3)no2)c(C)c1	78.9% (inactive)	90.1% (inactive)	-0.56% (inactive)	90.7%	90.1%	-6.49% (inactive)	-9.52% (inactive)
O=C(Nc1nc2ccc(S(=O)(=O)N3CCCC3)cc2s1)C1CCCO1 (stereo not given)	109% (inactive)	97.7% (inactive)	3.71% (inactive)	93.9%	97.7%	-2.76% (inactive)	0% (inactive)
COC(=O)C1=C(CSCc2ccco2)NC(=O)NC1c1cc(C)ccc1C (stereo not given)	98.4% (inactive)	82.5% (inactive)	-9.46% (inactive)	92%	82.5%	-1.47% (inactive)	-1.43% (inactive)
CCCCNC(=O)C(C#N)c1nc2ccccc2nc1N1CCCC1 (stereo not given)	89.2% (inactive)	100% (inactive)	-1.2% (inactive)	102%	100%	-4.93% (inactive)	-4.29% (inactive)
CC1CCCC(NC(=O)CN2CCN(Cc3ccc(Cl)cc3)C2=O)C1C (stereo not given)	108% (inactive)	103% (inactive)	16.2% (inactive)	86.4%	103%	-1.43% (inactive)	4.92% (inactive)
O=C(Nc1ccc(Cl)cc1)N1CCSCC1	97.6% (inactive)	107% (inactive)	17% (inactive)	89.6%	107%	-1.45% (inactive)	-0.16% (inactive)
Cc1cc(C)n(-c2ccc3cccc(NS(C)(=O)=O)c3n2)n1	14.3% (active)	27.6% (active)	-22.8% (inactive)	50.4%	27.6%	-6% (inactive)	7.46% (inactive)
CN1CCN(C(=O)c2ccccc2N(Cc2ccccc2)S(C)(=O)=O)CC1	93.3% (inactive)	91.6% (inactive)	6.72% (inactive)	84.9%	91.6%	-6.1% (inactive)	-6.35% (inactive)
CCCc1cc(=O)[nH]c(/N=C(\N)Nc2ccccc2)n1	80.8% (inactive)	82.4% (inactive)	-13.9% (inactive)	96.3%	82.4%	-0.13% (inactive)	3.49% (inactive)
COc1ccc(C(=O)N2CCN(C(=O)c3ccco3)CC2)cc1OC	87.2% (inactive)	95.9% (inactive)	4.87% (inactive)	91.1%	95.9%	-5.73% (inactive)	0.32% (inactive)
N#CCCn1cnc2ccccc21	108% (inactive)	104% (inactive)	3.56% (inactive)	100%	104%	0.52% (inactive)	-3.97% (inactive)
CCCN(CCC)c1nc2ccccc2n2c(C)nnc12	85.3% (inactive)	81.1% (inactive)	-4.65% (inactive)	85.8%	81.1%	-1.45% (inactive)	8.1% (inactive)
Cc1ccc(N2CCN(C(=O)c3ccccc3)CC2)c(C)c1	114% (inactive)	91.1% (inactive)	6.71% (inactive)	84.4%	91.1%	-7.33% (inactive)	5.4% (inactive)
CCOC(=O)C1CCCN(C(=O)CNS(=O)(=O)c2ccc(Br)s2)C1 (stereo not given)	108% (inactive)	95.7% (inactive)	17.7% (inactive)	78%	95.7%	-6.71% (inactive)	4.13% (inactive)
Cc1ccc(SC(C)c2nc(-c3ccccc3)no2)cc1 (stereo not given)	114% (inactive)	99.9% (inactive)	4.68% (inactive)	95.2%	99.9%	-6.13% (inactive)	-5.08% (inactive)
CCOC(=O)CSc1nnc(CNC(=O)c2ccc(S(=O)(=O)N3CCCC3)cc2)n1C	99.1% (inactive)	112% (inactive)	28.2% (inactive)	84%	112%	-2.6% (inactive)	0.63% (inactive)
Cc1ccc(O)c(C(=O)c2cc(C#N)c(=O)n(CC3CCCO3)c2)c1 (stereo not given)	93.2% (inactive)	89.7% (inactive)	-2.82% (inactive)	92.6%	89.7%	-1.3% (inactive)	0.16% (inactive)
